Results pooled from the literature.
Protocols differ between the studies behind these lines.
Target: Serine/threonine-protein kinase TBK1 (TBK1, Homo sapiens, UniProt Q9UHD2)
Residues used in one study (Q9UHD2 1-729): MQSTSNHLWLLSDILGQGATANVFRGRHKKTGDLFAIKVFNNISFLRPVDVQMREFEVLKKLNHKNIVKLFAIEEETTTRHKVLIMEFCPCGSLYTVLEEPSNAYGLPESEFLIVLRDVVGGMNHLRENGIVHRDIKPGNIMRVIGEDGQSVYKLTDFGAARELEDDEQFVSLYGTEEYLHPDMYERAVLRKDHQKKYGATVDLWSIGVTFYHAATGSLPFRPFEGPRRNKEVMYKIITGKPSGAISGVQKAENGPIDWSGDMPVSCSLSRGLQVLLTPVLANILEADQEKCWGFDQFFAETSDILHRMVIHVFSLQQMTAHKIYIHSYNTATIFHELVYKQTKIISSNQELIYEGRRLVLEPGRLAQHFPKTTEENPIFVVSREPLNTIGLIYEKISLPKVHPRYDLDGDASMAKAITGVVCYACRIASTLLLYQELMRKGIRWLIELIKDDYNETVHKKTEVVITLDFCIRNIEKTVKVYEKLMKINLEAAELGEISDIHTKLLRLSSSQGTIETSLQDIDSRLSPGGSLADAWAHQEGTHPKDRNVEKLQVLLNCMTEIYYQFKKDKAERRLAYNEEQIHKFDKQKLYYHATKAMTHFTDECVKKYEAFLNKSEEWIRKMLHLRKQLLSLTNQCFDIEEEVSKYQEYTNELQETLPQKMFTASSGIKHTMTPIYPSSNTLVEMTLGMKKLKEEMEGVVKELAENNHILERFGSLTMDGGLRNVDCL

Compound | observed | method | concentration | remaining binding [%]
Cc1cnc(Nc2ccc(C(=O)N3CCC(N4CCCC4)CC3)cc2)nc1-c1cc2ccccc2s1 | binding | competition with immobilised ligand | 1 µM | 4.5
c1cncc(-c2cccc(Nc3nccc(NC4CCCCC4)n3)c2)c1 | binding | competition with immobilised ligand | 10 µM | 62
O=C(c1ccc(Nc2nccc(-c3cc4ccccc4s3)n2)cc1)N1CCC(N2CCCC2)CC1 | binding | competition with immobilised ligand | 1 µM | 27
C=CC(=O)N1CCC(C(=O)NCC(=O)N2CCN(c3nc(-c4cnc(N)nc4C(F)F)nc(N4CCOCC4)n3)CC2)CC1 | binding | competition with immobilised ligand | 1 µM | 91
O=C(c1ccc(Nc2ncc(Cl)c(-c3ccc(Cl)s3)n2)cc1)N1CCC(N2CCCC2)CC1 | binding | competition with immobilised ligand | 1 µM | 0
O=C(NC[C@@H]1[C@H]2CN(C(=O)OCc3cc(C(F)(F)F)cc(C(F)(F)F)c3)C[C@@H]12)c1ccc2[nH]nnc2c1 | cell-free assay | competition with immobilised ligand | 1 µM | 100
COc1cnc(Nc2cccc(S(N)(=O)=O)c2)nc1N1CCN(c2ccccc2)C(=O)C1 | binding | competition with immobilised ligand | 1 µM | 61
COc1cccc(CNC(=O)c2nc3scc(COCc4ccc(C(=O)O)cc4)c3c(=O)[nH]2)c1 | cell-free assay | competition with immobilised ligand | 1 µM | 94
CN(C)c1nccc(-c2cnn3ncccc23)n1 | binding |  | 1 µM | 82
O=C(NCC1CCOCC1)c1n[nH]cc1NC(=O)c1c(F)cccc1F | binding | competition with immobilised ligand | 1 µM | 96
CNCc1ccccc1-c1csc([C@@H](C)Nc2nc(C)nc3cc(OC)c(OC)cc23)c1 | cell-free assay | competition with immobilised ligand | 1 µM | 100
C[C@H]1CCN(c2nccc(-c3cnn4ncccc34)n2)C1 | binding |  | 1 µM | 80
CCN1CCN(Cc2ccc(C(=O)Nc3ccc(C)c(Oc4ccc5c(c4)CC(=O)N5)c3)cc2C(F)(F)F)CC1 | binding | competition with immobilised ligand | 1 µM | 50
COc1ccnn2ncc(-c3ccnc(N(C)C)n3)c12 | binding |  | 1 µM | 68
COc1ccc2c(c1)O[C@H](c1ccc(OC)c(OC)c1)C[C@@H]2NC(=O)C1(c2ccc3c(c2)OC(F)(F)O3)CC1 | cell-free assay | competition with immobilised ligand | 1 µM | 99
CN(CCCC(F)(F)F)c1nccc(-c2cnn3ncccc23)n1 | binding |  | 1 µM | 91
O=c1nc(-c2ccccn2)sc2ccccc12 | binding | competition with immobilised ligand | 1 µM | 91
F[C@@H]1CCN(c2nccc(-c3cnn4ncccc34)n2)C1 | binding |  | 1 µM | 84
CNC(=O)[C@@H]1CC[C@@H](n2c(-c3ccc4cnccc4c3)nc3ccc(C(=O)NCc4cccc(C(N)=O)c4)cc32)C1 | binding | competition with immobilised ligand | 1 µM | 95
CS(=O)(=O)NCC[C@H](NC(=O)c1cncc2c1cnn2-c1ccc(F)cc1)c1ccnc(S(C)(=O)=O)c1 | cell-free assay | competition with immobilised ligand | 1 µM | 94
N[C@H]1CCN(c2nccc(-c3cnn4ncccc34)n2)C1 | binding |  | 1 µM | 100
